Measured values published in ChEMBL document CHEMBL1141283, “Benzaldehyde derivatives from Sarcodontia crocea” (2007).
Converted amounts (≈) assume the structure as drawn.

Experiments:
Assay type in all cases: functional
Plenodomus lingam = experiment: Antifungal activity against Leptosphaeria maculans IMI266355 by microdilution method
Method in brief: (§1)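 Broth microdilution with two-fold (×2) dilution series of compounds from 1.56 to 800 µg/mL, four replicates per concentration per test strain; MIC taken as the lowest concentration inhibiting growth. Nystatin (fungi) and chloramphenicol (bacteria) were run as positive controls over the same concentration range.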

Pseudomonas syringae = experiment: Antibacterial activity against Pseudomonas syringae IMI347448 by microdilution method
Method in brief: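 Two-fold broth microdilution MIC, four replicates per concentration per strain, over 1.56 to 800 µg/mL. Chloramphenicol served as the antibacterial positive control across the same concentration range.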

Eurotium amstelodami = experiment: Antifungal activity against Eurotium amstelodami FC1021 by microdilution method; conditions: Aspergillus amstelodami; method in brief: as §1
Bacillus subtilis = experiment: Antibacterial activity against Bacillus subtilis IMI347329 by microdilution method; method in brief: as §1
Botrytis cinerea = experiment: Antifungal activity against Botrytis cinerea IMI160282 by microdilution method; method in brief: as §1
Cladosporium herbarum = experiment: Antifungal activity against Cladosporium herbarum IMI300461 by microdilution method; method in brief: as §1

In the case of O=Cc1ccc(-c2ccoc2)cc1, the MIC (Plenodomus lingam) is reported as 200 µg/mL (≈ 1160 µM), the MIC (Pseudomonas syringae) is reported as 200 µg/mL (≈ 1160 µM) and the MIC (Eurotium amstelodami) is reported as 100 µg/mL (≈ 581 µM). The MIC (Bacillus subtilis) was 800 µg/mL (≈ 4650 µM), the MIC (Botrytis cinerea) was 200 µg/mL (≈ 1160 µM) and the MIC (Cladosporium herbarum) was 200 µg/mL (≈ 1160 µM).

Molecule NYSTATIN has an MIC (Plenodomus lingam) of 100 µg/mL, an MIC (Eurotium amstelodami) of 50 µg/mL and an MIC (Botrytis cinerea) of 50 µg/mL. It also gave an MIC (Cladosporium herbarum) of 25 µg/mL.

Molecule O=Cc1ccc(C2COC(=O)C2)cc1 (stereo not drawn) has an MIC (Plenodomus lingam) of 400 µg/mL (≈ 2100 µM), an MIC (Pseudomonas syringae) of 400 µg/mL (≈ 2100 µM) and an MIC (Eurotium amstelodami) of 200 µg/mL (≈ 1050 µM). It also gave an MIC (Bacillus subtilis) of over 800 µg/mL, an MIC (Botrytis cinerea) of 200 µg/mL (≈ 1050 µM) and an MIC (Cladosporium herbarum) of 400 µg/mL (≈ 2100 µM).

For O=C(N[C@H](CO)[C@H](O)c1ccc([N+](=O)[O-])cc1)C(Cl)Cl [CHLORAMPHENICOL], the MIC (Pseudomonas syringae) was 3.13 µg/mL (≈ 9.69 µM) and the MIC (Bacillus subtilis) was 6.25 µg/mL (≈ 19.3 µM).
